# Screening data: PubChem, several laboratories
# FAK blocker: blocks human focal adhesion kinase activity | Q05397 | inhibition, %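 (tested at 7 µM)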 | biochemical FAK kinase activity assay | hit rate 0.84% among 97,000; in the data active means inhibition above about 19%;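 further: 0% = DMSO and 100% = reference compound high control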
# Target sequence (Q05397 whole entry, looked up): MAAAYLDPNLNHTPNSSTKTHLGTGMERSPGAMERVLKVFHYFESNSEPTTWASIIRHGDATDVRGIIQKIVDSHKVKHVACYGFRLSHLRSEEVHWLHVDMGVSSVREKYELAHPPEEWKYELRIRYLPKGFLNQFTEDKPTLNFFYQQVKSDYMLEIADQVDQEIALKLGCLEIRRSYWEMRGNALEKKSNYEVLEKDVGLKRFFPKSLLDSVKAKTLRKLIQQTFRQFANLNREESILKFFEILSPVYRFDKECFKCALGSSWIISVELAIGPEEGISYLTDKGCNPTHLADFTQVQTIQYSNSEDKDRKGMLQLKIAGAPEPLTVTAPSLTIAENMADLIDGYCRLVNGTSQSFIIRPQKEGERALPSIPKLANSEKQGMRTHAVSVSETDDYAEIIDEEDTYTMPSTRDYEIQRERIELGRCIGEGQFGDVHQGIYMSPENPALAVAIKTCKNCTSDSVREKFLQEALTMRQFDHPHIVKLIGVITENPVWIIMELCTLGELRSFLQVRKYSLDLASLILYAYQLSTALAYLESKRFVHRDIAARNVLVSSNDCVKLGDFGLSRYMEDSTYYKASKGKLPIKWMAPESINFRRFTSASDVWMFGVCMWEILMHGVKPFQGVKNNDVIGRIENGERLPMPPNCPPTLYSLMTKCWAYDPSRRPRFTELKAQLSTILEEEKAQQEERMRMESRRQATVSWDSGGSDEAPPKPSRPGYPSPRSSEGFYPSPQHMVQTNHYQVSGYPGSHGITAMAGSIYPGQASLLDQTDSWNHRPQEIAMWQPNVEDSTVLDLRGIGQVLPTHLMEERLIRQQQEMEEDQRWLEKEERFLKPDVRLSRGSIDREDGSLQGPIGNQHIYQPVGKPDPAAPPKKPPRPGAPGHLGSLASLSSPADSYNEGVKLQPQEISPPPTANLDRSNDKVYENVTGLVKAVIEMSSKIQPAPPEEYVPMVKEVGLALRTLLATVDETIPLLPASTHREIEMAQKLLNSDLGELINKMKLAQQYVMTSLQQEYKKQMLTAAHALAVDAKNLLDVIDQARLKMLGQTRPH
# Plk1 PBD FP: inhibitors of human Plk1 polo box domain binding; P53350; Plk1 PBD phosphopeptide binding, fluorescence polarization; inhibition, %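 (tested at about 20 µM)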; hit rate 0.13% among 97,000; AID 693; in the data active means inhibition above about 34%, passing the limit was not always enough
# PLK1 inh: blocks human PLK1 kinase activity; P53350; recombinant PLK1 kinase, TR-FRET peptide phosphorylation; inhibition, % at 10 µM; hit rate 0.53% among 97,000;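 active means inhibition of 50% or more in the single-concentration screen; inactive means inhibition below 50%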;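 further: 0% = DMSO max control and 100% = H-89 dihydrochloride min control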
# EphB4 ephrin blk: EphB4-ephrin-B2 interaction antagonism | AID 720 | inhibition, % at 7 µM | hit rate 0.15% among 97,000 | EphB4 LBD / TNYL-RAW-Alexa532 peptide, fluorescence polarization | P54760;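 active means inhibition above the screen-wide mean inhibition plus 3 SD, cut at about 15% in these data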;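 further: 0% = DMSO wells and 100% = excess unlabeled TNYL-RAW peptide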
# Cav32 inh: inhibitors of human Cav3.2 T-type calcium channel. B-score at 10 µM. hit rate 4% among 100,000. AID 449739. Cav3.2-expressing cells, Fluo-4 calcium fluorescence FDSS; stronger effect = lower value;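 active means single-dose well whose peak fluorescence ratio is a statistical outlier from its plate by either plate-standardised score or position-corrected B-score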
# HIV Rev-RRE inh: HIV Rev-RRE protein-RNA interaction inhibition; Rev peptide-RRE RNA binding, FRET; inhibition, % at 8 µM; hit rate 0.79% among 97,000;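 active means inhibition above the screen-wide mean plus 3 SD, cut at about 35% in these data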;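 further: 0% = median DMSO wells and 100% = median Neomycin B control wells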
#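 Test system – labelled RRE RNA duplex and labelled Rev peptide · Signal – fluorescein-to-Cy5 FRET, 480 nm excitation · Evaluation – % inhibition of FRET ratio versus controls · Benchmarks – DMSO low control, neomycin B high control · Incubation – 5 min RNA-compound premix plus 15 min binding step, 25 °C · Medium – HEPES pH 7.5 salt buffer with EDTA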
# Numbers without * were called inactive; x = no result shown; [ ] = remark or other dose. This is a sample that favours compounds with a hit; in the whole collection about 5.3% have one here.
SMILES,FAK blocker,Plk1 PBD FP,PLK1 inh,EphB4 ephrin blk,Cav32 inh,HIV Rev-RRE inh
COc1ccc(-n2c(Cc3cccn3C)nnc2SCC(=O)NCCc2ccccc2)cc1,-5.9,-36.5,-17.3,0.2,-1.85,3.0
COC(=O)C1=C(C)N=C2SC(C)C(=O)N2C1c1ccc(C(=O)OC)cc1 (centres undefined),-1.9,0.5,-1.9,-3.2,-4.6*,-1.5
CCN1C(=O)C(CC(=O)Nc2ccc(Br)cc2)N(CCCc2ccccc2)C1=S (centres undefined),-9.3,-16.4,-7.2,-2.3,-4.47*,13.7
Cc1nn(Cc2ccccc2)c(C)c1C(=O)OCC(=O)c1cc(C)n(C2CC2)c1C,-0.4,0.5,-12.6,3.7,-4.75*,1.2
O=C(CCC(=O)N(CC(=O)NC1CCCCC1)c1ccc2c(c1)OCO2)Nc1ccccn1,x,x,x,x,-5.72*,x
O=C(NCc1ccco1)C(c1ccccc1)N(Cc1ccccc1)C(=O)Cn1nnc2ccccc21 (centres undefined),3.0,1.0,2.1,-2.2,-0.0328,-4.6
Oc1ccccc1C1=Nc2nc3ccccc3n2C(c2ccccc2)C1 (centres undefined),6.7,-18.3,-15.8,-4.2,-7.82*,14.6
CSc1cccc(NS(=O)(=O)c2ccc(F)cc2)c1,1.2,7.1,-3.3,6.0,-6.96*,2.7
CCc1cccc(NC2c3ccccc3C(=O)N2c2cccnc2)c1 (centres undefined),x,x,x,x,-0.297,x
CCn1c(=O)c2c3c(sc2n2c(=S)[nH]nc12)CCC3,-1.2,-18.0,4.7,-2.1,3.61*,-1.1
COc1ccc(Br)cc1/C=N/NC(=O)c1ccc(COc2ccc3c(c2)CCC3)o1,0.0,-3.8,-12.8,-6.0,-1.5,10.1
COc1ccc(S(=O)(=O)N2CCN(CC(=O)Nc3cccc(F)c3)CC2)cc1,1.4,11.0,-12.1,-0.9,x,6.4
CCCn1c(NC(=O)C2COc3ccccc3O2)nc2ccccc21 (centres undefined),0.7,-4.7,-9.4,17.5*,0.247,8.5
Cc1ccc(C)c(NC(=O)c2ncn[nH]2)c1,0.1,21.6,-7.4,4.0,-4.2*,6.1
COc1ccc(NC(=O)CN2CCN(CC(=O)Nc3ccccc3Cl)CC2)cc1Cl,2.7,-23.1,-1.5,-2.7,-1.75,10.9
Cc1nnc(NC(=O)C2COc3ccccc3O2)s1 (centres undefined),x,x,x,x,-0.435,x
COc1ccc(/C=C2\CCc3ccccc3C2=O)cc1Cn1cccn1,-1.1,9.0,-8.3,-5.0,-3.71*,6.5
C[C@@H]1C=C(C(=O)NCc2ccccc2)O[C@H](OCc2ccc(CO)cc2)C1,x,x,x,x,0.469,x
CC(C)NC(=O)c1ccccc1NC(=O)CCc1ccccc1,-1.6,-21.1,-6.1,2.6,0.0449,5.2
O=[n+]1c2c(n([O-])c3cc(F)c(N4CCCC4)cc31)CCC2,-1.8,-18.5,-14.0,5.8,x,66.4*[fluorescence artefact?]
COc1ccc(S(=O)(=O)N2CCCN(CCC(=O)Nc3cccc(C(F)(F)F)c3)CC2)cc1,2.9,0.6,1.9,-3.3,-4.59*,2.1
COC(=O)C1=C(CSc2nccn2C)NC(=O)NC1c1cc(C)ccc1C (centres undefined),1.8,15.2,-1.2,0.2,1.22,-1.0
COc1ccccc1N(CC(=O)NCc1ccccc1)S(C)(=O)=O,4.3,8.5,-10.3,3.9,0.237,6.5
Cc1ccc(-n2c(Cc3cccn3C)nnc2SCC(=O)NC2CCCCC2)cc1,1.8,-9.0,-4.2,3.8,-1.77,6.5
O=C(CSc1cccc(C(F)(F)F)c1)NC(=O)NCc1ccco1,x,x,x,x,-5.31*,x
SMILES,FAK blocker,Plk1 PBD FP,PLK1 inh,EphB4 ephrin blk,Cav32 inh,HIV Rev-RRE inh
CCOC(=O)c1c(NC(=O)CSc2nncn2C)sc(C)c1C,-1.5,-19.1,-10.7,0.2,x,8.2
CCCCCCCCCn1c2c(c(=N)c3c1CCC3)CCC2,1.4,9.6,-7.0,2.8,-6.18*,13.4
C=C1CCN([C@@H](Cc2ccccc2)C(=O)NCCCc2ccccc2)S(=O)(=O)c2ccccc21,x,x,x,x,-4.47*,x
Cc1sc2nc(CN(Cc3cccs3)C(=O)NC3CCCCC3)[nH]c(=O)c2c1C,-0.9,29.6,57.2*,-10.4,-4.74,3.8
Nc1ccc2oc3ccc(N)cc3c(=O)c2c1,0.5,-5.4,-0.5,-2.0,0.999,37.4*
Cc1nnc(NC(=O)CSc2nc3ccccc3o2)s1,-1.1,0.6,-8.3,-3.9,1.54,1.1
CCC1CCC2(CC1)NNC(=S)NN2,-0.4,7.4,-15.2,4.8,-3.04,6.6
O=C(OCc1cccs1)c1ccccc1NS(=O)(=O)c1ccc2c(c1)OCCO2,7.0,4.6,-13.4,8.6,-4.84*,1.9
COc1ccc(CNC(=O)CN(CC2CCCO2)C(=O)CNS(=O)(=O)c2ccc(F)cc2)cc1 (centres undefined),x,x,x,x,-6.18*,x
COc1ccc2nc(C3CCCCC3)c3c(c2c1)CCC3,x,x,x,x,0.476,x
CCCCc1c(C(=O)O)cc(OC)cc1C(=O)O,x,x,x,x,-0.236,x
CCOc1ccc(N(CC(=O)NC2CCCCC2)C(=O)CSc2nnc(COc3ccccc3)o2)cc1,1.5,-6.6,-9.9,-4.8,-4.34*,-0.6
CCOC(=O)C1=NN(C(=O)c2ccc(C)cc2)C(O)(c2ccc(Cl)cc2)C1 (centres undefined),-3.1,6.4,-13.3,8.9,-6.26*,10.3
O=C(Nc1ccc2nc(-c3ccco3)c(-c3ccco3)nc2c1)N1CCCCCC1,x,x,x,x,-2.99,x
CCOC(=O)/C(=N\Nc1cc(C(F)(F)F)ccc1Cl)N(CC)CC,-1.4,-18.8,-12.5,3.9,-0.49,1.2
CC1(C)NC(=O)N(CC(O)COc2cc3ccccc3cc2C(=O)N2CCCCC2)C1=O (centres undefined),-3.5,-23.3,0.3,-5.3,0.267,1.0
CC1(C)Cc2c(C#N)c(N3CCN(C(=O)c4ccccc4)CC3)nc(-c3ccco3)c2CS1,1.6,3.5,-6.9,3.8,-2.56,16.2
COC(=O)c1ccc(CSc2nc3ccccc3c(=O)n2CC(C)C)o1,-4.1,-13.7,-5.5,-2.0,-4.68*,4.5
c1nc(N2CCOCC2)c2[nH]cnc2n1,6.8,0.6,63.0*,0.2,x,10.1
CCOc1ccc(C2C=C(c3ccc(C)cc3)Nc3nnnn32)cc1 (centres undefined),0.5,-13.5,-6.4,0.3,-0.105,39.2*
CCN1C(=O)[C@@H]2[C@H](C1=O)[C@@H]1C[C@H]3C(=O)N(CC)C(=O)[C@H]3[C@@H]3C1=C(C(=O)N1C(=O)OC(=NCC4CC4)[C@]31C)[C@@H]2C,x,x,x,x,0.612,x
CCOC(=O)N1CCC(NC(=O)c2ccc3c(Cl)c4c(nc3c2)CCCC4)CC1,x,x,x,x,-3.12,x
CC(C)Nc1ccc(C(CC(N)=O)NC(=O)Cc2ccc(Cl)cc2)cc1[N+](=O)[O-] (centres undefined),x,x,x,x,-0.023,x
COc1ccc(-c2cc(=O)[nH][nH]2)cc1,6.3,-17.0,0.4,-3.4,0.44,9.1
